Laboratory results taken from ChEMBL document CHEMBL1133686, “6-Aminoquinolones as new potential anti-HIV agents” (J Med Chem, 2000).
Several values for one entry are separate records, joined by “and”; a condition that tells them apart may be missing. Identical values can stand only once.

Assays:
C8166 = assay: Selectivity index in HIV-1 infected C8166 (human CD4) cells.; format: functional
In short: (§1)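 Selectivity index in C8166 cells, computed as the ratio of TC50 (concentration reducing cell growth by 50%) to EC50 (concentration reducing supernatant reverse transcriptase activity by 50% in HIV-1 IIIB-infected cultures).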

[1] = system: Human immunodeficiency virus 1; assay: In vitro antiviral activity against HIV-1 IIIB in C8166 (human CD4) cells.; format: functional, organism-based; conditions: Human immunodeficiency virus 1, C8166
In short: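 HIV-1 IIIB infection of C8166 cells, compounds from DMSO stocks of 25 mM or higher. EC50 is the drug concentration (μM) reducing reverse transcriptase activity of culture supernatants by 50%. Syncytium formation, gp120 ELISA and cytopathic-effect reduction were also scored. Values are the mean of at least three experiments run in triplicate.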

C8166 (human) = assay: In vitro toxicity to C8166 (human CD4) cells.
[2] = Toxicity which reduces cell growth by 50% against herpes simplex virus type 1 (HSV-1) in vero cells
Herpes simplex virus 1 = assay: Antiviral activity determined against herpes simplex virus type 1 (HSV-1) in vero cells; conditions: Herpes simplex virus 1, Vero
[3] = Selectivity index expressed as ratio of TC50 (HIV-1) to EC50 (HIV-1) in C8166 cells; format: functional; in short: as §1

Row | SMILES | SI (C8166) | EC50 [1] [µM] | TC50 (C8166 (human)) [µM] | TC50 [2] [µM] | EC50 (Herpes simplex virus 1) [µM] | SI [3]
1 | Cc1c(N2CCC(C)CC2)c(N)cc2c(=O)c(C(=O)O)cn(C3CC3)c12 | 4 | 20 | 80 |  |  | 
2 | CC(C)(C)n1cc(C(=O)O)c(=O)c2cc(N)c(N3CCN(c4ncccn4)CC3)cc21 | 4 | 9.48 | 42.6 |  |  | 
3 | CCOC(=O)c1cn(C)c2cc(N3CCN(c4ccccn4)CC3)c(N)cc2c1=O | 1.5 | 37 | 57 | >300 | > 300 | 
4 | Nc1cc2c(=O)c(C(=O)O)cn(C3CC3)c2cc1N1CCN(c2ccccn2)CC1 |  | 0.7 | 9 | 95 | 38 | 
5 | CC(C)(C)n1cc(C(=O)O)c(=O)c2cc(N)c(N3CCN(c4ccccn4)CC3)cc21 | 4 | 2 | 8.1 | 290 | 82 | 
6 | Cn1cc(C(=O)O)c(=O)c2cc(N)c(N3CCN(c4ccccn4)CC3)cc21 | 70 | 0.1 | 7 | 270 | 30 | 70
7 | CC(C)(C)n1cc(C(=O)O)c(=O)c2cc(F)c(N3CCN(c4ccccn4)CC3)cc21 | 5 | 7.5 | 40 |  |  | 
8 | CCOC(=O)c1cn(C(C)(C)C)c2cc(N3CCN(c4ccccn4)CC3)c(N)cc2c1=O | 1.5 | 51.2 | 77.9 | >300 | > 300 | 
9 | CC(C)(C)n1cc(C(=O)O)c(=O)c2cc(N)c(N3CCN(c4ccc(F)cc4)CC3)cc21 | 1.2 | 8.44 | 10.7 |  |  | 
10 | Cc1cn([C@H]2C[C@H](N=[N+]=[N-])[C@@H](CO)O2)c(=O)[nH]c1=O [ZIDOVUDINE] | 25000 | 0.02 | 500 |  |  | 
11 | O=C(O)c1cn(C2CC2)c2cc(N3CCN(c4ccccn4)CC3)c(F)cc2c1=O | 13 | 5 | 65 |  |  | 
12 | Cn1cc(C(=O)O)c(=O)c2cc(F)c(N3CCN(c4ccccn4)CC3)cc21 | 5 | 1.3 | 7 |  |  | 
13 | CNc1cc2c(=O)c(C(=O)O)cn(C)c2cc1N1CCN(c2ccccn2)CC1 | 5 | 3.5 | 19.5 |  |  | 
14 | COc1ccc(N2CCN(c3cc4c(cc3N)c(=O)c(C(=O)O)cn4C(C)(C)C)CC2)cc1 | 1.4 | 9.5 | 13.8 |  |  | 
15 | COc1ccccc1N1CCN(c2cc3c(cc2N)c(=O)c(C(=O)O)cn3C(C)(C)C)CC1 | 6 and 9 | 3.2 | 20 | 300 | 33 | 
16 | CC(C)(C)n1cc(C(=O)O)c(=O)c2cc(N)c(N3CCc4ccccc4C3)cc21 | 2 | 40 | 80 |  |  | 
17 | Cc1c(N2CCc3ccccc3C2)c(N)cc2c(=O)c(C(=O)O)cn(C3CC3)c12 | 5 | 80 | 400 |  |  | 
18 | CN1CCN(c2c(F)cc3c(=O)c(C(=O)O)cn4c3c2SCC4)CC1 [RUFLOXACIN] | 2 | 200 | 400 |  |  | 
19 | O=C(O)c1cn(C2CC2)c2cc(N3CCNCC3)c(F)cc2c1=O [CIPROFLOXACIN] | 1.6 | 100 | 160 |  |  | 
20 | Nc1cc2c(=O)c(C(=O)O)cn(N3CCN(c4ccccn4)CC3)c2cc1Cl | >2 | 500 | >1000 |  |  | 
21 | Cc1c(N2CCN(c3ccccn3)CC2)c(N)cc2c(=O)c(C(=O)O)cn(C)c12 | 6 | 7.5 | 46.2 |  |  | 
